# How the values were obtained:
# SK-MEL-2 = assay: Cytotoxicity against human SK-MEL-2 cells after 48 hrs by SRB assay; assay type: functional; conditions: SK-MEL-2, 48 h; for CC50: read-out: LC50 (the source's name)
# MOLT-4 [1] = assay: Cytotoxicity against human MOLT4 cells after 48 hrs by SRB assay; assay type: functional; conditions: MOLT-4, 48 h
# SK-MEL-5 = assay: Growth inhibition of human SK-MEL-5 cells assessed as cell growth at 10^-7 M incubated for 48 hrs by sulforhodamine B assay relative to control; assay type: functional; conditions: SK-MEL-5, 48 h, read-out: Activity
# SR = assay: Growth inhibition of human SR cells assessed as cell growth at 10^-7 M incubated for 48 hrs by sulforhodamine B assay relative to control; assay type: functional; conditions: read-out: Activity
# DU-145 [2] = assay: Growth inhibition of human DU145 cells assessed as cell growth at 10^-7 M incubated for 48 hrs by sulforhodamine B assay relative to control; assay type: functional; conditions: DU-145, 48 h, read-out: Activity
# COLO 205 = assay: Cytotoxicity against human COLO205 cells after 48 hrs by SRB assay; assay type: functional; conditions: COLO 205, 48 h
# MDA-MB-435 = assay: Growth inhibition of human MDA-MB-435 cells assessed as cell growth at 10^-5 M incubated for 48 hrs by sulforhodamine B assay relative to control; assay type: functional; conditions: MDA-MB-435, 48 h, read-out: Activity
# CCRF-CEM = assay: Growth inhibition of human CCRF-CEM cells assessed as cell growth at 10^-5 M incubated for 48 hrs by sulforhodamine B assay relative to control; assay type: functional; conditions: read-out: Activity
# OVCAR-3 = assay: Growth inhibition of human OVCAR3 cells assessed as cell growth at 10^-8 M incubated for 48 hrs by sulforhodamine B assay relative to control; assay type: functional; conditions: OVCAR-3, 48 h, read-out: Activity
# OVCAR-8 = assay: Cytotoxicity against human OVCAR8 cells after 48 hrs by SRB assay; assay type: functional; conditions: OVCAR-8, 48 h
# SN12C = assay: Growth inhibition of human SN12C cells assessed as cell growth at 10^-6 M incubated for 48 hrs by sulforhodamine B assay relative to control; assay type: functional; conditions: read-out: Activity
# KM12 = assay: Growth inhibition of human KM12 cells assessed as cell growth at 10^-5 M incubated for 48 hrs by sulforhodamine B assay relative to control; assay type: functional; conditions: KM12, 48 h, read-out: Activity
# 786-0 = assay: Growth inhibition of human 786-0 cells assessed as cell growth at 10^-7 M incubated for 48 hrs by sulforhodamine B assay relative to control; assay type: functional; conditions: 786-0, 48 h, read-out: Activity
# MOLT-4 [3] = assay: Growth inhibition of human MOLT4 cells assessed as cell growth at 10^-6 M incubated for 48 hrs by sulforhodamine B assay relative to control; assay type: functional; conditions: MOLT-4, 48 h, read-out: Activity
# HeLa = assay: Antiproliferative activity against human HeLa cells after 72 hrs by Coulter counter method; assay type: functional, cell-based
# Outline: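 Cell count assay in 96-well microtiter plates; (5–7.5) × 10⁴ tumor cells per well plus test compound. Cells proliferated at 37 °C in humidified CO₂-controlled atmosphere, 48 h for murine leukemia L1210, 72 h for human lymphocytic CEM and cervix carcinoma HeLa. Counted by Coulter counter; IC₅₀ is the concentration that inhibits proliferation by 50%.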
# NCI-H322M = assay: Growth inhibition of human NCI-H322M cells assessed as cell growth at 10^-6 M incubated for 48 hrs by sulforhodamine B assay relative to control; assay type: functional; conditions: read-out: Activity
# HOP-62 = assay: Cytotoxicity against human HOP62 cells after 48 hrs by SRB assay; assay type: functional; conditions: HOP-62, 48 h; for CC50: read-out: pLC50 (the source's name) (converted)
# Hs-578T = assay: Growth inhibition of human Hs 578T cells assessed as cell growth at 10^-8 M incubated for 48 hrs by sulforhodamine B assay relative to control; assay type: functional; conditions: read-out: Activity
# UO-31 [4] = assay: Cytotoxicity against human UO31 cells after 48 hrs by SRB assay; assay type: functional; conditions: UO-31, 48 h; for CC50: read-out: pLC50 (the source's name) (converted)
# HUVEC = assay: Antiproliferative activity against HUVEC cells after 4 days by Coulter counter method; assay type: cell-based; conditions: Homo sapiens, 96 h
# Outline: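 Primary HUVEC, primary HMVEC-d and the HMEC-1 line seeded at 20,000 cells/well in gelatin-coated plates in EC growth medium (EGM2). After overnight incubation, 5-fold compound dilutions added. Cells proliferated four days with compound, then trypsinized and counted by Coulter counter to derive IC₅₀.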
# SF-539 = assay: Growth inhibition of human SF539 cells assessed as cell growth at 10^-7 M incubated for 48 hrs by sulforhodamine B assay relative to control; assay type: functional; conditions: SF-539, 48 h, read-out: Activity
# UACC-257 = assay: Growth inhibition of human UACC257 cells assessed as cell growth at 10^-8 M incubated for 48 hrs by sulforhodamine B assay relative to control; assay type: functional; conditions: UACC-257, 48 h, read-out: Activity
# K562 = assay: Growth inhibition of human K562 cells assessed as cell growth at 10^-5 M incubated for 48 hrs by sulforhodamine B assay relative to control; assay type: functional; conditions: K562, 48 h, read-out: Activity
# U-251 = assay: Growth inhibition of human U251 cells assessed as cell growth at 10^-6 M incubated for 48 hrs by sulforhodamine B assay relative to control; assay type: functional; conditions: U-251, 48 h, read-out: Activity
# UO-31 [5] = assay: Growth inhibition of human UO31 cells assessed as cell growth at 10^-6 M incubated for 48 hrs by sulforhodamine B assay relative to control; assay type: functional; conditions: UO-31, 48 h, read-out: Activity
# DU-145 [6] = assay: Growth inhibition of human DU145 cells assessed as cell growth at 10^-4 M incubated for 48 hrs by sulforhodamine B assay relative to control; assay type: functional; conditions: DU-145, 48 h, read-out: Activity
# M14 = assay: Growth inhibition of human M14 cells assessed as cell growth at 10^-5 M incubated for 48 hrs by sulforhodamine B assay relative to control; assay type: functional; conditions: M14, 48 h, read-out: Activity
# Malme-3M = assay: Growth inhibition of human MALME-3M cells assessed as cell growth at 10^-6 M incubated for 48 hrs by sulforhodamine B assay relative to control; assay type: functional; conditions: read-out: Activity
# MDA-MB-231 = assay: Growth inhibition of human MDA-MB-231 cells assessed as cell growth at 10^-4 M incubated for 48 hrs by sulforhodamine B assay relative to control; assay type: functional; conditions: MDA-MB-231, 48 h, read-out: Activity
# [7] = read-out: LC50 (the source's name)
# [8] = read-out: pLC50 (the source's name) (converted)
structure (smiles),measurement,setting,value
C#C[C@@]1(O)[C@@H](CO)O[C@@H](n2cc(Cl)c3c(N)ncnc32)[C@@H]1O,GI50,SK-MEL-2; read-out: GI50,83.5 to 146 nM
same,CC50,SK-MEL-2,> 100000 nM
same,TGI,SK-MEL-2; read-out: TGI,268 to 481 nM
same,GI50,MOLT-4 [1]; read-out: GI50,161 to 181 nM
same,CC50,MOLT-4 [1]; [7],> 100000 nM
same,TGI,MOLT-4 [1]; read-out: TGI,6970 to 100000 nM
same,growth at 0.1 µM,SK-MEL-5,55 to 69%
same,growth at 0.1 µM,SR,34 to 46%
same,growth at 0.1 µM,DU-145 [2],51 to 61%
same,GI50,COLO 205; read-out: GI50,71.2 to 157 nM
same,CC50,COLO 205; [7],10000 to 40400 nM
same,TGI,COLO 205; read-out: TGI,276 to 521 nM
same,growth at 10 µM,MDA-MB-435,-65%
same,growth at 10 µM,CCRF-CEM,2 to 4%
same,growth at 0.01 µM,OVCAR-3,97 to 101%
same,GI50,OVCAR-8; read-out: GI50,10.2 to 33.6 nM
same,CC50,OVCAR-8; [7],> 100000 nM
same,TGI,OVCAR-8; read-out: TGI,730 to 1480 nM
same,growth at 1 µM,SN12C,5 to 11%
same,growth at 10 µM,KM12,5 to 9%
same,growth at 0.1 µM,786-0,89 to 94%
same,growth at 1 µM,MOLT-4 [3],2%
same,IC50,HeLa,51 nM
same,growth at 1 µM,NCI-H322M,13 to 23%
same,GI50,HOP-62; read-out: GI50,216 to 299 nM
same,TGI,HOP-62; read-out: TGI,1160 to 3350 nM
same,CC50,HOP-62,> 100000 nM
same,growth at 0.01 µM,Hs-578T,95 to 96%
same,GI50,UO-31 [4]; read-out: GI50,153 to 173 nM
same,TGI,UO-31 [4]; read-out: TGI,472 to 1780 nM
same,CC50,UO-31 [4],> 100000 nM
same,IC50,HUVEC,4.9 nM
same,growth at 0.1 µM,SF-539,90 to 98%
same,growth at 0.01 µM,UACC-257,87 to 100%
same,growth at 10 µM,K562,5 to 7%
C#C[C@@]1(O)[C@@H](CO)O[C@@H](n2cc(F)c3c(N)ncnc32)[C@@H]1O,CC50,SK-MEL-2,> 100000 nM
same,TGI,SK-MEL-2; read-out: TGI,2870 nM
same,GI50,SK-MEL-2; read-out: pGI50 (converted),447 nM
same,TGI,SK-MEL-2; read-out: pTGI (converted),2880 nM
same,growth at 1 µM,U-251,38%
same,TGI,MOLT-4 [1]; read-out: TGI,> 100000 nM
same,GI50,MOLT-4 [1]; read-out: pGI50 (converted),302 nM
same,CC50,MOLT-4 [1]; [8],> 100000 nM
same,TGI,MOLT-4 [1]; read-out: pTGI (converted),> 100000 nM
same,growth at 0.1 µM,SK-MEL-5,78%
same,growth at 0.1 µM,SR,65%
same,growth at 1 µM,UO-31 [5],23%
same,growth at 0.1 µM,DU-145 [2],92%
same,GI50,COLO 205; read-out: GI50,263 nM
same,TGI,COLO 205; read-out: TGI,1300 nM
same,GI50,COLO 205; read-out: pGI50 (converted),263 nM
same,CC50,COLO 205; [8],9330 nM
same,TGI,COLO 205; read-out: pTGI (converted),1290 nM
same,growth at 10 µM,MDA-MB-435,-26%
same,growth at 10 µM,CCRF-CEM,5%
same,growth at 0.01 µM,OVCAR-3,106%
same,TGI,OVCAR-8; read-out: TGI,3690 nM
same,GI50,OVCAR-8; read-out: pGI50 (converted),257 nM
same,CC50,OVCAR-8; [8],> 100000 nM
same,TGI,OVCAR-8; read-out: pTGI (converted),3720 nM
same,growth at 1 µM,SN12C,17%
same,growth at 10 µM,KM12,7%
same,growth at 100 µM,DU-145 [6],-4%
same,growth at 0.1 µM,786-0,87%
same,growth at 10 µM,M14,-48%
same,growth at 1 µM,MOLT-4 [3],11%
same,IC50,HeLa,150 nM
same,growth at 1 µM,NCI-H322M,31%
same,growth at 1 µM,Malme-3M,12%
same,TGI,HOP-62; read-out: TGI,7790 nM
same,GI50,HOP-62; read-out: pGI50 (converted),575 nM
same,CC50,HOP-62,> 100000 nM
same,TGI,HOP-62; read-out: pTGI (converted),7760 nM
same,growth at 100 µM,MDA-MB-231,-35%
same,growth at 0.01 µM,Hs-578T,92%
same,TGI,UO-31 [4]; read-out: TGI,2480 nM
same,GI50,UO-31 [4]; read-out: pGI50 (converted),468 nM
same,CC50,UO-31 [4],> 100000 nM
same,TGI,UO-31 [4]; read-out: pTGI (converted),2510 nM
same,IC50,HUVEC,67 nM
same,growth at 0.1 µM,SF-539,107%
same,growth at 0.01 µM,UACC-257,91%
same,growth at 10 µM,K562,8%

# Reference: ChEMBL document CHEMBL4270599, “Synthesis of a 3'-C-ethynyl-β-d-ribofuranose purine nucleoside library: Discovery of C7-deazapurine analogs as potent antiproliferative nucleosides” (Eur J Med Chem, 2018)
